PGC1a acetyl inh: modulators of PGC1a acetylation. 350,000 tested, 0.17% active. inhibition, % at 15.6 µM. U2OS PGC1a acetylation, AlphaScreen anti-acetyl-lysine; with virally co-expressed GCN5 acetyltransferase;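 active means every replicate shows inhibition of at least 40%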
rRNA inh HTS: selective bacterial rRNA inhibition in E. coli | E. coli WT GFP vs humanized-ribosome RFP mutants, fluorescence, 24 h; active compounds read low; DMSO median 0, no signal -100 | GFP signal change (wild-type ribosome), % (no concentration beside the values) | 350,000 tested, 1.6% active;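 active means significant combined selectivity score with lowered wild-type GFP, culture density cut under 30%, mutant RFP and density less affected; inactive means any of these conditions unmet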
Vif inh: blocks HIV Vif function; HEK293T cells, Vif self-association by quenched fluorescence, imaging, 24 h; inhibition, % at 7.49 µM; 340,000 tested, 0.35% active; AID 602346; in the data active means inhibition above about 50%, passing the limit was not always enough
PglD inh: inhibitors of Campylobacter jejuni PglD acetyltransferase | purified PglD enzyme, DTNB colorimetric CoA detection | inhibition, % at 12.5 µM | 360,000 tested, 0.098% active | AID 602405; in the data active means inhibition above about 16%, passing the limit was not always enough
FGF22 binding-1: shifts melting point of recombinant human FGF22; recombinant FGF22 thermal shift, SYPRO orange fluorescence; percent of sucrose octasulfate shift, DMSO zero; AID 651658; activity (Tm shift, normalised), % at 9.99 µM; 340,000 tested, 1.5% active; Q9HCT0;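 active means mean Tm shift, scaled 0 neutral to 100 positive control, at about 1.3% or above, every replicate too, limit read from the data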
Target sequence (Q9HCT0 whole entry, looked up): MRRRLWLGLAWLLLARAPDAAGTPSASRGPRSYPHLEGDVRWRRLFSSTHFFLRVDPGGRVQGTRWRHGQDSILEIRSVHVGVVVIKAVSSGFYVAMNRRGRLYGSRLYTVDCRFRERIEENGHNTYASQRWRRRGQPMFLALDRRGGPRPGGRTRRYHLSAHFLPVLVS
Cneo AK release: causes C. neoformans cell lysis | adenylate kinase release luminescence, 4 h; normalised: neutral wells 0, clomiphene wells 100 | lysis activity, % at 15 µM | 360,000 tested, 0.2% active | AID 651654;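 active means mean lysis activity across replicates of at least 80%, whatever share of replicates individually reach that level; inactive means mean lysis activity below 80%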
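Schedule: static 4 h at 37 °C with compound, 1 h detection; system: C. neoformans cells; benchmarks: Clomiphene as positive control; buffer or medium: fresh YPD medium; measure: luminescence rise reflecting yeast cell lysis; measured by: luminescent adenylate kinase detection reagent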
PglD confirm: blocks Campylobacter jejuni PglD acetyltransferase activity | inhibition, % at 20 µM | shares compounds with PglD inh | 320 tested, under 10 active | Purified C. jejuni PglD, DTNB absorbance 412 nm;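 active means mean inhibition across replicates of at least 20% with every single replicate also at 20% or more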;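 further: initial rate of CoA release by acetyl transfer from AcCoA to the UDP-4-amino sugar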
FGF22 binding-2: binders of human FGF22 by thermal shift. thermal shift activity, °C (ΔTm) at 38 µM. recombinant FGF22 thermal shift, SYPRO orange fluorescence. 1,000 tested, 2% active. shares compounds with FGF22 binding-1;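 active means fitted rise in melting shift crosses a set limit at or below the top valid dose tested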
SYPRO no-protein: shows thermal shift signal without protein, FGF22 counter-screen. AID 743019. shares compounds with FGF22 binding-1. 1,000 tested, 2% active. compound-only SYPRO orange thermal shift counter-screen, no protein. AC50, µM (titrated, usually from 38 µM);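 active means rising signal whose fitted curve reaches the 0.54 level within the top valid dose, showing a melting point, actives reach about 13 µM in these data; inactive means the rest, including activity in the opposite direction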; further: value is where the raw curve crosses a fixed level and not half-maximal
Each line names hits and unclear results; the compound was inactive in the other large screens (follow-up assays come after a bar, where shown). Shown are actives, neighbours in structure and some others; about 2.9% of the full set was active somewhere.

COc1ccc(N2CCN(/C(=N\S(=O)(=O)c3ccccc3)Nc3nc(C)cc(C)n3)CC2)cc1	PglD inh 26 (no result: rRNA inh HTS, FGF22 binding-1) | PglD confirm inactive
COCC(C)NC(=O)CCc1nnc(C2(c3ccc(Cl)cc3)CCC2)o1 (stereo not given)	none (no result: PGC1a acetyl inh, rRNA inh HTS, PglD inh, FGF22 binding-1, Cneo AK release)
COc1cccc(NC(=O)CN(C)C(=O)c2cn(-c3ccccc3)nc2-c2cccs2)c1	FGF22 binding-1 2.1 (no result: Cneo AK release) | FGF22 binding-2 inactive | SYPRO no-protein inactive
Cc1nn(Cc2ccccc2)c(Cl)c1/C=N/NC(=O)c1cccnc1	PglD inh 25 | PglD confirm inactive
CC(=O)NC1C(=O)N(CCN2CCOCC2)c2ccc(Cl)cc21 (stereo not given)	PglD inh 25 (no result: PGC1a acetyl inh, Vif inh) | PglD confirm 48
O=C(CNS(=O)(=O)c1ccccc1F)OCC(=O)c1c[nH]c2ccccc12	none
CC1CCCC(C)N1S(=O)(=O)c1ccc(Cl)cc1 (stereo not given)	none
c1csc(-c2ccc3nncn3c2)c1	PglD inh 36 | PglD confirm inactive
CC1CCC2(CC1)NC(=O)N(CC(=O)NCc1ccc(Cl)cc1)C2=O (stereo not given)	PglD inh 21 | PglD confirm inactive
C[C@@H]1CN([C@@H](C)CO)C(=O)Cc2cc(NS(=O)(=O)c3ccccc3)ccc2O[C@H]1CN(C)C	none (no result: Vif inh)
Cc1nc(C)c(-c2csc(Nc3ccccn3)n2)s1	none (no result: PGC1a acetyl inh)
CCCC(=O)Nc1ccc2c(c1)C(=O)N(C)[C@H]1CC[C@H](CC(=O)Nc3ccccc3F)O[C@@H]1CO2	none (no result: Vif inh)
O=C1C2C3C=CC(C3)C2C(=O)N1Cc1ccccc1 (stereo not given)	PglD inh 22 (no result: rRNA inh HTS, FGF22 binding-1) | PglD confirm inactive
CCOC(=O)c1c2n(c3ccc(O)cc13)CCCCC2	PglD inh 25 (no result: rRNA inh HTS, FGF22 binding-1) | PglD confirm inactive
O=C(COC(=O)c1ccc([N+](=O)[O-])s1)NC(=O)NCc1ccccc1	PglD inh 31, FGF22 binding-1 43 (no result: rRNA inh HTS) | PglD confirm inactive
O=C(Nc1ccccc1)N1C[C@H]2[C@@H](c3ccccc31)[C@H](CO)N2C(=O)c1ccccn1	none (no result: Vif inh)
COCC(=O)Nc1ccc2c(c1)[C@H]1C[C@H](CC(=O)NCc3cc(F)ccc3F)O[C@@H](CO)[C@H]1O2	none (no result: Vif inh)
CC1CCCN(S(=O)(=O)c2ccc(Cl)s2)C1 (stereo not given)	PglD inh 26 | PglD confirm inactive
CO[C@@H]1CN(C)C(=O)c2cc(NC(=O)CC(F)(F)F)ccc2OC[C@H](C)N(S(=O)(=O)c2cn(C)cn2)C[C@@H]1C	none (no result: Vif inh, PglD inh, Cneo AK release)
COc1ccc(/C(O)=C2/C(=O)C(=O)N(CCCN3CCOCC3)C2c2ccc(Cl)cc2)cc1 (stereo not given)	PglD inh 24 | PglD confirm inactive
CCSc1nnc(NC(=O)[C@@H](NC(=O)c2cccc(C)c2)C(C)C)s1	PglD inh 23 (no result: rRNA inh HTS, FGF22 binding-1) | PglD confirm inactive
Cc1ccccc1C(=O)Nc1nnc(S(=O)(=O)N2CCCCC2)s1	FGF22 binding-1 16.9 (no result: PGC1a acetyl inh) | FGF22 binding-2 inactive | SYPRO no-protein inactive
CCCc1ncc(CN2CCCC(C(=O)Nc3ccc(-c4cccc(OC)c4)cc3)C2)cn1 (stereo not given)	none
CCCc1cc(C(=O)NC2CCCC2)no1	PglD inh 58 | PglD confirm inactive
S=C(NCc1ccncc1)NC1CCCCC1	PglD inh 27 | PglD confirm inactive
Cc1cc(NC(=O)CN2CCN(c3ncccn3)CC2)no1	none
Cc1c(C(=O)Nc2ccccc2C(=O)N2CCCC2)cccc1[N+](=O)[O-]	PglD inh 23 | PglD confirm inactive
C[C@@H]1CN([C@@H](C)CO)C(=O)Cc2cc(NC(=O)Nc3ccccc3)ccc2O[C@H]1CN(C)C(=O)Nc1cccc2ccccc12	none (no result: Vif inh)
Cn1nnnc1SCCNS(=O)(=O)c1ccccc1	PglD inh 22 (no result: rRNA inh HTS, FGF22 binding-1) | PglD confirm inconclusive
COc1ccc(-c2cccc([C@H]3[C@@H]4C=CC[C@@H](C)[C@@H]4C(=O)N3Cc3ccccc3)c2)cc1	none
CC(C)NC(=O)N(C)C[C@H]1Oc2c(NS(=O)(=O)c3ccc(F)cc3)cccc2C(=O)N([C@H](C)CO)C[C@H]1C	none (no result: Vif inh)
Cc1sc2ccccc2c1CNC[C@H]1O[C@@H](n2ccc(N)nc2=O)[C@H](O)[C@@H]1O	none (no result: rRNA inh HTS, Vif inh)
Cc1ccc(NC(=O)COC(=O)c2nn(-c3ccc(Cl)cc3)cc2O)cc1	none
Cc1ccc(-n2cc(-c3ccccc3)c3c(=O)[nH]cnc32)cc1	PglD inh 45 | PglD confirm inactive
Cc1noc(NC(=O)c2ccc(Cl)cc2)c1Cl	none (no result: PGC1a acetyl inh, PglD inh, Cneo AK release)
COc1ccccc1C(=O)OCC(=O)Nc1ccccc1OC(F)F	none (no result: PglD inh, Cneo AK release)
CCN(CC)S(=O)(=O)c1ccc(S(=O)(=O)N2CCCC2C(=O)O)cc1 (stereo not given)	PglD inh 25 | PglD confirm inactive
C[C@@H]1CCCCO[C@H](CN(C)Cc2ccc(C(F)(F)F)cc2)[C@@H](C)CN([C@@H](C)CO)C(=O)c2cc(NS(C)(=O)=O)ccc2O1	none (no result: Vif inh)
N#CC1CN(C(c2ccccc2)c2ccccc2)C1	none
CC1=C(C)CS(=O)N(S(=O)(=O)c2ccc(Cl)cc2)C1 (stereo not given)	PglD inh 23 (no result: rRNA inh HTS, FGF22 binding-1) | PglD confirm inactive
Cc1ccc(CCC(=O)Nc2ccc(N(C)C)cc2)o1	PglD inh 83 (no result: PGC1a acetyl inh) | PglD confirm inactive
CNC[C@@H]1Oc2ccc(NC(=O)NC(C)C)cc2CC(=O)N(C)C[C@H]1C	none (no result: PGC1a acetyl inh, Vif inh, PglD inh, FGF22 binding-1, Cneo AK release)
CCOC(=O)c1c(N)sc(C(=O)Nc2ccccc2)c1C	FGF22 binding-1 2.9 (no result: PglD inh, Cneo AK release) | FGF22 binding-2 inactive | SYPRO no-protein inactive
CCCC(CCC)C(=O)Nc1cccc(-c2cn3c(n2)SCC3)c1	none
CC1CCCCN1C(=O)CCNC(=O)Cn1cnc2ccccc2c1=O (stereo not given)	none
CCCn1c(=O)c(Cc2ccccc2)c(O)c2ccccc21	none (no result: rRNA inh HTS, FGF22 binding-1)

High-throughput results (PubChem)
